Source: PubChem (Broad Institute)
Compounds with a hit are over-represented: about 2% of the library has one in this group of screens.
RAD54 inh: inhibitors of human RAD54 branch migration, primary screen, biochemical, fluorescence, single point; RAD54 Holliday junction branch migration, FAM/BHQ fluorescence; hit rate 0.14% among 360,000; inhibition, % at 10.4 µM; AID 602329, 2012;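 active = mean normalized replicate activity at least 40 and at least half of replicates scoring 40 or more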;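 also: 0% = median of neutral control wells and 100% = median of positive control wells; inhibitors cause a drop in the FAM fluorescence signal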
RAD52 inh: RAD52 DNA annealing inhibitors, primary screen, biochemical, FRET, single point, set 2; DNA repair protein RAD52 homolog (Homo sapiens), P43351; hit rate 0.46% among 360,000; inhibition, % at 18.7 µM; recombinant RAD52 DNA annealing, FRET fluorescence; AID 651710, 2012;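 active = every replicate showing at least 50% inhibition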
Target sequence (P43351 whole entry, looked up): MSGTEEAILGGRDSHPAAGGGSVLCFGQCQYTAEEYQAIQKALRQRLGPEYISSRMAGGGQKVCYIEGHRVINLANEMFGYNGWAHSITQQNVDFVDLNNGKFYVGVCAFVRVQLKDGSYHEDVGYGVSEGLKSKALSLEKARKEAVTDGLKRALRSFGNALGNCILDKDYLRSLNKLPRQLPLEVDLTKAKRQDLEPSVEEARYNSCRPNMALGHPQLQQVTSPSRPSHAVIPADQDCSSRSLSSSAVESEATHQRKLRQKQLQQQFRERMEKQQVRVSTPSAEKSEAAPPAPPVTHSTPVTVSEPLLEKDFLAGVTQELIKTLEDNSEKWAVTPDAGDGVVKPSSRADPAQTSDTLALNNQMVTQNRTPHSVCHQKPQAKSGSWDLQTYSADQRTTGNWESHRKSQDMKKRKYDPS
XiGFP reactiv: activators of inactive X chromosome reactivation, primary screen, imaging, XiGFP fibroblasts, GFP high-content imaging, set 2; AID 743238, 2013; hit rate 0.055% among 360,000; activation, % at 7.58 µM; XiGFP mouse fibroblasts, % GFP-positive cells imaging, 3 d; cells co-treated with 5-aza-dC sensitizer; scaled so ellipticine positive control = 100%;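 active = mean normalized replicate activation at least 10% and every replicate at or above 10%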;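 also: 0% = median of on-plate neutral control wells and 100% = ellipticine 6 µM median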
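System: 68-5-11 XiGFP fibroblast line | Buffer or medium: DMEM containing 5-aza-dC | Compound: Single point | Times: Compounds 3 days, fix/stain 15 min at room temperature | Benchmarks: Positive control ellipticine, 6 µM final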
E-sel inducer: E-selectin induction in HUVECs, primary screen, imaging, HUVEC, immunofluorescence imaging, single point; P16581; normalized: neutral wells 0, TNF-alpha wells 100; activation, % at 7.58 µM; hit rate 0.37% among 260,000; AID 686992, 2013;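 active = mean E-selectin-positive cell signal at least 10% of the positive control, reached in at least 60% of replicates, without over 20% cell loss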
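material = human umbilical vein endothelial cells (HUVEC), E-selectin induction | quantity = 3,000 cells/well | medium = EGM-2 growth medium on 0.1% gelatin-coated wells | technique = immunofluorescence imaging | read-out basis = % PE-positive cells | control set = TNF-alpha positive control, DMSO neutral control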
PglD inh: C. jejuni PglD acetyltransferase inhibitors, primary screen, biochemical, DTNB colorimetric, single point; UDP-N-acetylbacillosamine N-acetyltransferase PglD (Campylobacter jejuni); purified PglD enzyme, DTNB colorimetric CoA detection; inhibition, % at 12.5 µM; hit rate 0.098% among 360,000; AID 602405, 2012; in the data active = inhibition above about 16%, passing the limit was not always enough
rRNA inh HTS: reduced GFP signal of wild-type E. coli, primary screen, bacterial rRNA inhibitor project, GFP/RFP fluorescence, OD600, single point; E. coli WT GFP vs humanized-ribosome RFP mutants, 24 h; stronger effect = lower value; DMSO median 0, no signal -100; GFP signal change (wild-type ribosome), % (concentration not given with the values); hit rate 1.6% among 350,000; AID 720706, 2013;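 active = significant combined selectivity score with lowered wild-type GFP, culture density cut under 30%, mutant RFP and density less affected; inactive = any of these conditions unmet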
* = called active by the depositor; x = no result shown; ! = not active in a repeat.

SMILES | RAD54 inh | RAD52 inh | XiGFP reactiv | E-sel inducer | PglD inh | rRNA inh HTS
Cc1ncc(CSc2nnnn2-c2ccccc2)c(N)n1 | 3 | -9 | x | x | 2 | -21*
CC(C)Cc1nnc(NC(=O)c2ccc(N3CCCC3=O)cc2)s1 | -3 | -13 | 0 | 3 | -1 | 5
COc1cc(OC)cc(-c2nc3ccccc3c(=O)n2OC(=O)c2ccc(Br)cc2)c1 | x | -10 | 0 | 0 | x | -25*
Cc1cc(NC(=O)CSc2nc(Cc3ccccc3)c(C)[nH]2)no1 | -2 | -15 | x | x | 4 | 1
Cc1noc(C)c1COc1cccc(C(=O)Oc2ccc3c(c2)OCO3)c1 | 1 | -8 | x | x | 0 | -35*
Cc1ccc(Oc2c(CO)c(-c3ccccc3)nn2C)cc1 | x | -11 | 0 | -3 | x | -24*
O=S(=O)(NCc1csc(-c2cccs2)n1)c1ccc(Cl)cc1 | 2 | -16 | 0 | 52* | 1 | -36
COc1cccc(/C=N\NC(=O)Cn2nnc3ccccc32)c1O | x | -14 | 0 | x | x | -20*
O=C(c1ccco1)N(CCCN1CCOCC1)c1nc(-c2ccc(F)cc2)cs1 | 8 | 32 | x | x | 0 | -33*
Brc1ccc(-n2cnc(-c3ccccc3)c2)cc1 | 10 | -11 | 0 | 0 | -10 | -15*
COc1cc(CC2C(=O)Nc3ccccc32)cc(C)c1O (stereo unspecified) | -3 | -13 | 0 | 52* | -1 | 5
Cc1ccc(-n2c(-c3ccccc3)c[n+]3c2CCC3)cc1 | x | -17 | 0 | x | x | -8
COC(=O)C1=C(C)N(Cc2ccc(F)cc2)C(=S)NC1c1cccc(OC)c1 (stereo unspecified) | x | -8 | 0 | 2 | x | -22*
O=C(c1ccccc1)c1c2c(cc3sc4ccccc4[n+]13)-c1cccc3cccc-2c13 | 105* | x | 73* | 179* | -12 | x
COc1cc(OC)cc(C(=O)NC(C)c2ccc(Br)cc2)c1 (stereo unspecified) | -5 | -16 | 0 | 0 | 3 | 16
Cc1noc(C)c1NC(=O)N[C@H]1CC[C@H](CCNC(=O)C2CC2)O[C@H]1CO | -1 | 13 | -1 | 0 | -3 | -1
c1ccc(-c2nc(N3CCCCCC3)c3ccccc3n2)nc1 | 56* | x | x | x | 11 | x
CN(C)C(=O)[C@@H]1[C@@H](CO)[C@@H]2Cn3c(ccc(C4=CCCCC4)c3=O)[C@@H]2N1Cc1ccccn1 | 3 | -34 | 0 | -1 | 0 | 2
C[C@H](CO)N1C[C@H](C)[C@H](CN(C)C(=O)Nc2cccc3ccccc23)Oc2ccc(NC(=O)Cc3cn(C)c4ccccc34)cc2C1=O | 0 | -13 | 0 | x | 4 | -1
Cc1cc2oc(C(=O)N3CCN(Cc4ccccc4)CC3)c(C)c2cc1C | x | -15 | 0 | x | x | -46*
Cc1nc(N/N=C/c2ccc(O)cc2O)cc(N2CCOCC2)n1 | 4 | -27 | 0 | -1 | 1 | -37*
Cn1cnnc1SCC(=O)Nc1ccc2nc(SCc3ccccc3F)sc2c1 | 3 | -25 | x | x | -3 | -23*
Cc1noc(C)c1S(=O)(=O)Nc1ccc2c(c1)C(=O)N([C@H](C)CO)C[C@H](C)[C@@H](CN(C)S(=O)(=O)c1ccc(F)cc1)O2 | -8 | -1 | 0 | 0 | -4 | -25*!
CCCOc1ccc(/C(O)=C2/C(=O)C(=O)N(CCCn3ccnc3)C2c2ccc(C)o2)cc1 (stereo unspecified) | x | -17 | 0 | 0 | x | -18*
CN(C)C(=O)c1cc2c(c(-c3cccc(-c4ccccc4F)c3)n1)[C@H](CCO)N(S(C)(=O)=O)C2 | x | -17 | 0 | 0 | x | 4
SMILES | RAD54 inh | RAD52 inh | XiGFP reactiv | E-sel inducer | PglD inh | rRNA inh HTS
Cc1onc(-c2ccccc2)c1C(=O)Nc1ccccc1N1CCOCC1 | 4 | x | x | x | 2 | x
COc1cc(NC(=O)CSCc2ccc(Cl)cc2Cl)c(C(=O)O)cc1OC | 0 | -18 | 0 | x | 9 | -20*
CC(C)NC(=O)Nc1ccc2c(c1)C(=O)N([C@@H](C)CO)C[C@@H](C)[C@H](CN(C)C(=O)Nc1ccc(F)cc1)OCCCC[C@@H](C)O2 | 0 | -11 | 0 | x | 0 | 1
FC(F)Oc1ccc(NC(=S)Nc2ccc3cn[nH]c3c2)cc1 | 13 | -9 | 0 | 0 | 5 | -25*
COCC(=O)N1C[C@H]2[C@@H](c3ccccc31)[C@@H](CO)N2C(=O)C1CCOCC1 | 2 | -15 | 0 | 1 | 2 | 1
C[C@@H]1CCCCO[C@H](CN(C)C(=O)Cc2ccccc2)[C@H](C)CN([C@@H](C)CO)C(=O)c2cc(NS(=O)(=O)c3cn(C)cn3)ccc2O1 | -19 | -12 | 0 | 0 | 0 | -4
Cc1ccc(NCc2nnc(SCC(=O)NNC(=O)Cc3ccccc3)n2C)cc1 | -13 | -1 | 21* | 0 | 1 | -23
O=C(Nc1ccccc1F)N[C@@H]1C=C[C@@H](CC(=O)N2CCCCC2)O[C@H]1CO | 6 | -1 | 0 | 1 | -4 | -3
C[C@H](CO)N1C[C@H](C)[C@H](CN(C)Cc2ccncc2)Oc2ncc(-c3cncnc3)cc2C1=O | 3 | -9 | -1 | 0 | -5 | 5
COc1ccc(CC(=O)OCC(=O)c2c(N)n(C)c(=O)n(C)c2=O)cc1OC | -8 | 0 | 0 | x | 0 | 3
O=C(O)C1C2C=CC(C2)C1C(=O)Nc1ccc2c(c1)OCCO2 (stereo unspecified) | 1 | x | x | x | 0 | x
C[C@H]1CN([C@@H](C)CO)C(=O)CCCn2cc(nn2)CO[C@@H]1CN(C)C(=O)Nc1ccc(N2CCN(C)CC2)cc1 | -9 | 55*! | 0 | 0 | 2 | 21
Cc1cccc(S(=O)(=O)N2CCCCN3[C@@H](CO)[C@H](c4ccc(-c5ccccc5)cc4)[C@@H]3C2)c1 | 2 | 68* | x | x | -1 | x
COc1ccc(C#Cc2ccc([C@H]3[C@@H](CO)N4C(=O)CN(C(=O)c5ccc(F)cc5)C[C@@H]34)cc2)cc1 | x | -20 | 0 | 0 | x | 6
COc1cc(OC)c(C(=O)OCC(=O)Nc2cccc(S(=O)(=O)NC3=NCCCCC3)c2)cc1OC | 2 | -10 | 0 | 1 | 2 | x
O=[N+]([O-])c1ccc(N2CCN(Cc3ccc([N+](=O)[O-])o3)CC2)cc1 | 6 | -20 | 0 | x | -6 | -23*
Cc1cc(N2CCOCC2)nc2ccc(NC(=S)NCCC(C)C)cc12 | 6 | 4 | 0 | 7 | 5 | -5
Cc1ccc(S(=O)(=O)NCc2ccc3c(c2)cc(C)n3C)cc1 | 2 | -4 | 0 | 63* | -6 | 1
O=S1(=O)CC(N2CCN(Cc3ccccc3F)CC2)CN1Cc1cn(Cc2ccc(Cl)cc2)nn1 (stereo unspecified) | x | -13 | 0 | 3 | x | -19*
CN(C)CCNCCCNc1c2ccccc2nc2cccc([N+](=O)[O-])c12 | x | 81* | 0 | 0 | x | 5
COCC#Cc1ccc([C@@H]2[C@@H](CO)N3CCCCN(C(=O)CN(C)C)C[C@@H]23)cc1 | 8 | -10 | 0 | 0 | 2 | 7
CCC1(C)Cc2c(sc3nc(SC)nc(NCCN(C)C)c23)CO1 (stereo unspecified) | 9 | x | x | x | 5 | x
